Screens deposited in PubChem by several laboratories.
Compounds with a hit are over-represented: about 3.4% of the library has one in this group of screens.
RORa activator: activators of orphan receptor RORA, primary screen, cell-based, luminescence; Nuclear receptor ROR-alpha (Homo sapiens), P35398; CHO-K1 Gal4-RORA LBD luciferase reporter; percent increase over mock-subtracted basal signal; activation, % at 10 µM; 65,000 tested, 1.5% active; AID 560, 2006;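 active means activation above the mean of all tested compounds plus 3 SD, cut at about 49% in these data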
JNK3 inh: JNK3 kinase activity inhibitors, primary screen, biochemical, human, purified enzyme; HTS; AID 746, 2007; Mitogen-activated protein kinase 10 (Homo sapiens), P53779; 60,000 tested, 0.61% active; inhibition, % at 8 µM; in the data active means inhibition above about 17%
ROCK2 inh: inhibitors of human ROCK2 kinase, primary screen, biochemical, high-throughput, luminescence | Rho-associated protein kinase 2 (Homo sapiens), O75116 | purified ROCK2, Kinase-Glo ATP depletion luminescence | inhibition, % at 6 µM | 60,000 tested, 0.35% active;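 active means inhibition above the screen-wide mean inhibition plus 3 SD, cut at about 18% in these data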
Target sequence (O75116 whole entry, looked up): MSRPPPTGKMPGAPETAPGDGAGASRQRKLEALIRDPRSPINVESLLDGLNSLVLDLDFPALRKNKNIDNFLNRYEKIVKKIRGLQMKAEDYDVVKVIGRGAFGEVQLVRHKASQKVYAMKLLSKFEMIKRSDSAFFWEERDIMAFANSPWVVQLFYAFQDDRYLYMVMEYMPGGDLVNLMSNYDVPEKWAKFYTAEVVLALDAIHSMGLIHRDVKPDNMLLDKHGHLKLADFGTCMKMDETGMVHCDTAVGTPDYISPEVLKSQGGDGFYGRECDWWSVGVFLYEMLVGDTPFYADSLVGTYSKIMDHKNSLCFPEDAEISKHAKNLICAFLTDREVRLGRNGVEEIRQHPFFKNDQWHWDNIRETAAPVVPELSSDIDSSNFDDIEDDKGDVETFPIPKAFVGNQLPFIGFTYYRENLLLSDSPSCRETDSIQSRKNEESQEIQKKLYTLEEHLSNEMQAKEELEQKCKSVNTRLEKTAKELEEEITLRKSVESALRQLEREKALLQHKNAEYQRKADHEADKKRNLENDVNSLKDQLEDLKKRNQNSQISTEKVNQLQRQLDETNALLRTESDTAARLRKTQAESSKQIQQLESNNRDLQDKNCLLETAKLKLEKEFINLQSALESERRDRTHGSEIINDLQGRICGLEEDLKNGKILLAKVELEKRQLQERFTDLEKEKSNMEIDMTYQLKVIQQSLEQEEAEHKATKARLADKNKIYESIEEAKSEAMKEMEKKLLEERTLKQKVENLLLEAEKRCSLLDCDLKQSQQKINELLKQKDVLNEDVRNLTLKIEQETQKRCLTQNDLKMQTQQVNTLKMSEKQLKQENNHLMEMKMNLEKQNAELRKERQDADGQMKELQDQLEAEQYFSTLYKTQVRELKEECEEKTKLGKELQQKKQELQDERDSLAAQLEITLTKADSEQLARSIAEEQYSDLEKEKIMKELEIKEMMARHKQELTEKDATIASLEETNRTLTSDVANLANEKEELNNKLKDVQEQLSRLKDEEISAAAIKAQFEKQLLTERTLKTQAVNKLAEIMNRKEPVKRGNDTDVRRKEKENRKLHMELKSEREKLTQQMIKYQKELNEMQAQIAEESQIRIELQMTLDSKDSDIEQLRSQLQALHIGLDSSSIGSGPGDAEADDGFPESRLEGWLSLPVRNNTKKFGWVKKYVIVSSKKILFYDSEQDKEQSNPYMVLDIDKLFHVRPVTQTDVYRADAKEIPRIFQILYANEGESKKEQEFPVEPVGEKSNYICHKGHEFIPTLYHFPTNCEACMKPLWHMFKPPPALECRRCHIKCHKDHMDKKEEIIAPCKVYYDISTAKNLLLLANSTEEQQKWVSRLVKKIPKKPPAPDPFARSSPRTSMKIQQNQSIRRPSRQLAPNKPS
PKA kinase inh: inhibitors of human PKA kinase activity, primary screen, biochemical, ATP-depletion luminescence, Kemptide substrate. cAMP-dependent protein kinase catalytic subunit alpha (Homo sapiens), P17612. AID 524, 2006. inhibition, % at 6 µM. PKA Kemptide phosphorylation, Kinase-Glo ATP luminescence. 65,000 tested, 0.1% active;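 active means inhibition above the screen-wide mean inhibition plus 3 SD, cut at about 21% in these data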
SF1 activator: activators of human SF-1, primary screen, cell-based, CHO-K1, Gal4-SF-1 LBD, luciferase luminescence | 65,000 tested, 1.9% active | Steroidogenic factor 1 (Homo sapiens), Q13285 | CHO-K1 Gal4-SF-1 LBD luciferase reporter; % increase over DMSO SF-1-specific signal | activation, % at 10 µM;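 active means activation above the mean activation of all tested compounds plus 3 SD, cut at about 50% in these data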
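Test system: transient Gal4-SF-1 LBD reporter, CHO-K1; Amount: 4,000 CHO-K1 cells per well; Doses: 10 µM only; Timing: compound exposure 20 h at 37 °C; Signal: luciferase light emission; Read-out basis: percent activation relative to DMSO median and mock-transfected background; Control set: DMSO negative control and −SF1 background wells; Replicates: one test per compound.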
WNV protease inh: inhibitors of WNV NS2B-NS3 protease, primary screen, biochemical, fluorogenic substrate; Genome polyprotein (West Nile virus), P06935; fluorogenic substrate Ex360/Em465; active compounds read low; z-score (concentration not given with the values); 65,000 tested, 0.18% active; in the data active means z-score below about -3
Large screens that a line does not name were inactive.

COc1ccc(CNC(=O)COC(=O)c2n[nH]c3ccccc23)cc1OC	none
O=C(O)CCC(=O)c1ccc2c(c1)OCCO2	none
CC1CCCCN1C(=O)C1CC(c2ccc(F)cc2)=NO1 (stereo not given)	RORa activator 49, SF1 activator 63
Cc1cccc(C)c1OCC(=O)Nc1cccc(-c2nnc(-c3ccccc3)o2)c1	none
O=C(Nc1ccc(-c2nc3ccccc3o2)cc1)C1CCCO1 (stereo not given)	none
CC(C)c1cc(C(=O)Nc2sc3c(c2C#N)CCC3)no1	RORa activator 76
CCc1cc2c(=O)n(-c3ccccc3)cnc2s1	none
O=C(c1ccccc1)c1c[nH]c2cc3c(cc2c1=O)OCCO3	SF1 activator 50 (no result: JNK3 inh, ROCK2 inh)
C/C(NC(=O)c1ccccc1)=C1/C(=O)CC2C1C2(C)C (stereo not given)	RORa activator 68.1
Brc1ccc(-c2nn3c(-c4ccco4)nnc3s2)o1	JNK3 inh 24.8
CC1CCCCN1c1nnc(NC(=O)Cn2c(=O)oc3ccccc32)s1 (stereo not given)	none
CCC(=O)Nc1cccc(NC(=O)c2cc3ccccc3o2)c1	RORa activator 58.1
CCOc1ccc(S(=O)(=O)NCc2ccc(F)cc2)c2cccnc12	none
CCOc1ccc(C2CC(c3cccc(OC)c3OC)n3nnnc3N2)cc1Cl (stereo not given)	none
Cc1onc(-c2ccccc2Cl)c1C(=O)N1CCc2ccccc21	none
COc1cc(C2=NOC(C(=O)NCc3ccco3)C2)cc(OC)c1OC (stereo not given)	RORa activator 81.5, SF1 activator 55.2
CCCn1c(SCC(=O)NC)nnc1C(C)C	none
O=C(Cc1ccccc1)Nc1ccc(NC(=O)c2ccco2)nc1	SF1 activator 59
Cn1c(C(=O)NCc2ccccn2)cc2c(=O)n3ccccc3nc21	RORa activator 53, SF1 activator 61
COc1ccc(CCC(C(O)C(F)(F)F)S(=O)c2ccccc2)cc1 (stereo not given)	none (no result: JNK3 inh, ROCK2 inh)
CCC(=O)N1CCc2cc(Br)cc(S(=O)(=O)N3CCN(c4ccccn4)CC3)c21	none (no result: JNK3 inh, ROCK2 inh)
COc1ccc(-c2csc(NC(=O)C3CCCO3)n2)cc1 (stereo not given)	SF1 activator 64
CC(C)(C)C1=C(C#N)C(c2cc3c(cc2Br)OCO3)C(C#N)=C(N)O1 (stereo not given)	none
CC(=O)CC(=O)Nc1ccccc1NC(C)=O	none
COC(=O)c1sccc1NC(=O)C1CC=CCC1C(=O)O (stereo not given)	JNK3 inh 28
COC(=O)c1ccc(-c2cc(C(=O)O)c3cc4c(cc3n2)OCCO4)cc1	none
COc1cccc(-c2cc(C(=O)N3CCCCC3C)no2)c1 (stereo not given)	RORa activator 50, SF1 activator 86
Clc1ccc2nc(N3CCN(c4ccccc4)CC3)sc2c1	SF1 activator 72
COC(=O)Cn1c(C)nc2c(sc3nc(C)cc(C)c32)c1=O	SF1 activator 50
Cc1nnc(NC(=O)Nc2cccc(Cl)c2)s1	none
O=C(NC1CCCCC1)c1cc(-c2ccco2)on1	SF1 activator 58
COCCCN=C(c1ccco1)n1c(=S)nc(-c2ccco2)n(CCCOC)c1=S	none (no result: JNK3 inh, ROCK2 inh)
COc1ccc(Nc2ncc3c(n2)CC(c2ccccc2)CC3=O)cc1 (stereo not given)	none
Cc1cnn(C(=S)NCCc2ccccc2)c1	SF1 activator 53
Nc1nc(-c2ccc3c(c2)CCCC3)cs1	RORa activator 76 (no result: JNK3 inh, ROCK2 inh)
CCC(=O)Nc1cccc(-c2nc3ccccc3o2)c1	none
COc1ccc(OC)c(C(c2nnnn2Cc2ccccc2)N2CCN(C3CCCCC3)CC2)c1 (stereo not given)	none
Cn1c(SCC(=O)c2ccc3c(c2)OCO3)nnc1-c1ccccn1	none
Cc1cnn(C(=S)NCc2ccc(Cl)cc2)c1	none
CCC(=O)N1CCc2cc(S(=O)(=O)N3CCN(c4ccccn4)CC3)ccc21	none (no result: JNK3 inh, ROCK2 inh)
CCOC(=O)C1=C(C)NC(SCC(=O)Nc2cc(C)on2)=C(C#N)C1c1cccs1 (stereo not given)	none
COc1ccccc1OCC(=O)Nc1cccc(-c2nc3ccccc3o2)c1	SF1 activator 61
Cc1csc(OCc2ccc(C#N)cc2)n1	none
CN(C)CCC(=O)c1ccc2c(c1)OCO2	none
O=C(COc1ncnc2ccccc12)c1ccc2c(c1)OCCO2	SF1 activator 58.5
COc1ccc(OCCCSc2ncccn2)cc1	RORa activator 63
CN(CC(=O)N1CC=C(c2ccccc2)CC1)S(=O)(=O)c1cnc[nH]1	none
CCCCC(=O)Nc1cccc(-c2nnc(-c3ccccc3)o2)c1	RORa activator 67.9
c1c2c(cc3sc(N4CCCCC4)nc13)OCO2	none
O=C(CSc1nc2ccccc2[nH]1)Nc1ccc2c(c1)OCCO2	none
CCCn1c(=O)c2ccccc2n2c(SCc3nc4ccccc4s3)nnc12	SF1 activator 70
CCOC(=O)C(N)CSC1CC(=O)N(c2ccc(C(=O)OC)cc2)C1=O (stereo not given)	none
Cc1ccccc1Nc1nc(N)nc(CN2C(=O)NC3(CCCCC3C)C2=O)n1 (stereo not given)	none
CC1(C)CNC(=O)c2sc(N3CCCCC3)nc2C1	RORa activator 51
CCOC(=O)CSc1nc2cc3c(cc2cc1C#N)OCO3	SF1 activator 66
O=C(Cc1ccc2cccnc2c1)c1ccc(O)cc1O	RORa activator 60
CC1CCCC(C)N1C(=O)c1cc(-c2cccs2)on1 (stereo not given)	RORa activator 61
COc1ccc(N2CCN(C(=O)c3ccc4nc(N5CCCCC5)sc4c3)CC2)cc1	RORa activator 68
Cc1ccc2cc(CCNC(=O)c3ccco3)c(=O)[nH]c2c1	RORa activator 76.9, SF1 activator 64.4
CCn1c(SCc2nc3cc(OC)c(OC)cc3c(=O)[nH]2)nnc1-c1ccncc1	none
O=C(Nc1ccc(-c2cn3ccsc3n2)cc1)C1COc2ccccc2O1 (stereo not given)	SF1 activator 57
O=C(Nc1cccc(-c2cn3ccsc3n2)c1)c1ccccc1	RORa activator 49
CC(C(=O)Nc1cccnc1)N1C(=O)C2C3C=CC(C3)C2C1=O (stereo not given)	none
CCOC(=O)c1cccc(NC(=O)c2cnccn2)c1	none
CCOC(=O)CSc1nc2cc(C)ccc2cc1C#N	RORa activator 71, SF1 activator 85
O=C(CSc1nc2ccccc2[nH]1)N1CCN(c2ccc(F)cc2)CC1	none
Cc1nc2sc(C(c3ccccc3)N3CCN(CCO)CC3)c(O)n2n1 (stereo not given)	none
